Experimental data: ChEMBL document CHEMBL1157681 (Bioorg Med Chem, 2010)
Calls of active or inactive are those of the source. The calls are words filed in the database; no cut-off is given here.

Tests used:
[1] = system: MCF7; experiment: Antiproliferative activity against human MCF7 cells after 72 hrs by MTS/PMS assay; type: functional, cell-based; settings: MCF7, 72 h
Summary of the method: (§1)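 Cells grown at 37 °C in humidified 5% CO2, seeded at 2000/well and left to attach overnight. Compound added at varying concentrations in DMSO (1% final) for 72 h. Viable cells read by MTS/PMS, normalized to 1% DMSO wells as 100% proliferation. IC50 taken from separate experiments run in triplicate.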

[2] = system: SK-BR-3; experiment: Antiproliferative activity against human SKBR3 cells after 72 hrs by MTS/PMS assay; type: functional, cell-based; settings: SK-BR-3, 72 h; summary of the method: as §1
[3] = system: SK-BR-3; experiment: Ratio of IC50 for human SK-BR-3 cells to IC50 for human MCF7 cells; type: functional
[4] = target: Heat shock protein HSP 90-beta (Homo sapiens) (UniProt P08238); experiment: Inhibition of HSP90 in human MCF7 cells assessed as induction of HSP90 client protein cRaf degradation after 24 hrs by Western blot analysis; type: cell-based
Summary of the method: (§2)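 MCF-7 cells exposed 24 h to various concentrations in DMSO (1% final) or vehicle. Cells lysed in RIPA with 1 mM PMSF, 2 mM orthovanadate and protease inhibitors, 1 h on ice, then clarified at 14000g for 10 min at 4 °C; protein by BCA. 20 μg protein run under reducing conditions, blotted to nitrocellulose, probed with specific antibodies plus HRP secondary, read by chemiluminescence; β-actin also probed.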

[5] = system: MCF7; experiment: Inhibition of heat shock response-induced increase in HSP90 protein level in human MCF7 cells at 1 to 100 uM after 24 hrs by Western blot analysis; type: functional, cell-based
[6] = target: Heat shock protein HSP 90-beta (Homo sapiens) (UniProt P08238); experiment: Inhibition of HSP90 in human MCF7 cells assessed as induction of HSP90 client protein Her2 degradation after 24 hrs by Western blot analysis; type: cell-based; summary of the method: as §2

Chain of Heat shock protein HSP 90-beta (Homo sapiens) (P08238 whole entry): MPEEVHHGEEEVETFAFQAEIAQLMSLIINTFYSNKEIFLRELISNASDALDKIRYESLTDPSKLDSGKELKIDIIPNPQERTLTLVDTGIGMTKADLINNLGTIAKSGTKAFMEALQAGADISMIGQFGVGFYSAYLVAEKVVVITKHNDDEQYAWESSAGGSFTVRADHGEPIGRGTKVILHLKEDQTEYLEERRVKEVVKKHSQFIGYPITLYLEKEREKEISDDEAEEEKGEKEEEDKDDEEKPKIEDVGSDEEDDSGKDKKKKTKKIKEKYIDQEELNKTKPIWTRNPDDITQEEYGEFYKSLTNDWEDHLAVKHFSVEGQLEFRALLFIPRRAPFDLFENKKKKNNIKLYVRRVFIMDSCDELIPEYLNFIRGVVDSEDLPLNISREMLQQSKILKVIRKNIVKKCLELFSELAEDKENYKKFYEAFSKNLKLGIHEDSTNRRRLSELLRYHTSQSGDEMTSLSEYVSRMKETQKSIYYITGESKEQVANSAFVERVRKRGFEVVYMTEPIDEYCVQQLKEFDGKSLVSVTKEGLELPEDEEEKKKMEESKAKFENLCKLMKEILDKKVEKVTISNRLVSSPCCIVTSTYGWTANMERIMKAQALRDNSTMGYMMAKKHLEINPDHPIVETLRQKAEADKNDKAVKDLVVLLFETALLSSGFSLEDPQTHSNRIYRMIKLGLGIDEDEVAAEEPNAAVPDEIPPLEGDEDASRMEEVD

| SMILES | IC50 [1] [µM] | IC50 [2] [µM] | Activity [4] | Activity [6] | Ratio IC50 [3] | inhibition [5] |
| --- | --- | --- | --- | --- | --- | --- |
| COc1cccc(-c2cc(C(=O)Nc3cc(=O)c4cc(O[C@@H]5OC(C)(C)[C@H](OC)[C@@H](O)[C@H]5O)ccc4o3)ccc2OC)c1 | 14.7 | 33.8 |  |  |  |  |
| CC(C)=CCc1c(O)cc2occ(-c3ccc4c(c3)OCO4)c(=O)c2c1O [DERRUBONE] | 11.9 |  |  |  |  |  |
| COc1cccc(-c2cc(C(=O)Nc3coc4c(C)c(O[C@@H]5OC(C)(C)[C@H](OC)[C@@H](O)[C@H]5O)ccc4c3=O)ccc2OC)c1 | 51.6 | 46 |  |  |  |  |
| CO[C@@H]1[C@@H](O)[C@@H](O)[C@H](Oc2ccc3oc(NC(C)=O)cc(=O)c3c2)OC1(C)C | > 100 | > 100 |  |  |  |  |
| CC(C)=CCc1cc2c(=O)c(-c3ccc4c(c3)OCO4)coc2cc1O | 13.1 | 36.5 |  |  |  |  |
| COc1cccc(-c2cc(C(=O)Nc3cc(=O)c4cc(OC(C)=O)ccc4o3)ccc2OC)c1 | > 100 | > 100 |  |  |  |  |
| O=c1c(-c2ccc3c(c2)OCO3)coc2cc(O)cc(O)c12 | 70 | > 100 |  |  |  |  |
| CO[C@@H]1[C@@H](O)[C@@H](O)[C@H](Oc2ccc3c(=O)c(-c4ccc5c(c4)OCO5)coc3c2C)OC1(C)C | 18.4 | 21.4 |  |  |  |  |
| COc1cccc(-c2cc(C(=O)Nc3coc4cc(O[C@@H]5OC(C)(C)[C@H](OC)[C@@H](O)[C@H]5O)ccc4c3=O)ccc2OC)c1 | 25.2 | 29 | Dose-dependent effect | Dose-dependent effect |  | Active |
| CO[C@@H]1[C@@H](O)[C@@H](O)[C@H](Oc2ccc3c(=O)c(-c4ccc5c(c4)OCO5)coc3c2)OC1(C)C | 9.2 | 18 |  |  |  |  |
| COc1cccc(-c2cc(C(=O)Nc3coc4cc(O[C@@H]5OC(C)(C)[C@H](OC)[C@@H](O)[C@H]5O)cc(O)c4c3=O)ccc2OC)c1 | 23.6 | 19.4 |  |  |  |  |
| CO[C@@H]1[C@@H](O)[C@@H](O)[C@H](Oc2cc(O)c3c(=O)c(-c4ccc5c(c4)OCO5)coc3c2)OC1(C)C | > 100 | > 100 |  |  |  |  |
| CO[C@@H]1[C@@H](O)[C@@H](O)[C@H](Oc2ccc3cc(NC(=O)CCCCC(=O)Nc4cc5ccc(O[C@@H]6OC(C)(C)[C@H](OC)[C@@H](O)[C@H]6O)cc5oc4=O)c(=O)oc3c2)OC1(C)C |  | 2 |  |  |  |  |
| CC(C)=CCc1cc2c(=O)c(-c3ccc4c(c3)OCO4)coc2c(C)c1O | 49.2 | > 100 |  |  |  |  |
| Cc1c(O)ccc2c(=O)c(-c3ccc4c(c3)OCO4)coc12 | > 100 | > 100 |  |  |  |  |
| COc1cccc(-c2cc(C(=O)Nc3cc(=O)c4cc(O)ccc4o3)ccc2OC)c1 | 10.5 | 19.6 |  |  |  |  |
| O=c1c(-c2ccc3c(c2)OCO3)coc2cc(O)ccc12 [PSEUDOBAPTOGENIN] | > 100 | > 100 |  |  |  |  |
| COc1cccc(-c2cc(C(=O)Nc3coc4cc(O)cc(O)c4c3=O)ccc2OC)c1 | 9.7 | 21.3 |  |  | 1.9 |  |
| COc1cccc(-c2cc(C(=O)Nc3coc4c(C)c(O)ccc4c3=O)ccc2OC)c1 | 4.9 | 44.1 |  |  | 1.9 |  |

Continued, in another order:

| IC50 [1] [µM] | IC50 [2] [µM] | Activity [4] | Activity [6] | SMILES | Ratio IC50 [3] | inhibition [5] |
| --- | --- | --- | --- | --- | --- | --- |
| > 100 | > 100 |  |  | CC(=O)Nc1cc(=O)c2cc(O)ccc2o1 |  |  |
| > 100 | > 100 |  |  | CC(=O)Nc1coc2c(C)c(OC(C)=O)ccc2c1=O |  |  |
| > 100 | > 100 |  |  | CO[C@@H]1[C@@H](O)[C@@H](O)[C@H](Oc2ccc3c(=O)c(NC(C)=O)coc3c2)OC1(C)C |  |  |
| 93.7 | > 100 |  |  | CC(=O)Nc1coc2cc(OC(C)=O)cc(O)c2c1=O |  |  |
| > 100 | > 100 |  |  | CC(=O)Nc1coc2cc(O)cc(O)c2c1=O |  |  |
| > 100 | > 100 |  |  | CC(=O)Nc1coc2c(C)c(O)ccc2c1=O |  |  |
| 8.6 | 37.1 |  |  | COc1cccc(-c2cc(C(=O)Nc3coc4cc(O)ccc4c3=O)ccc2OC)c1 | 1.9 |  |
| > 100 | > 100 |  |  | CC(=O)Nc1cc(=O)c2cc(OC(C)=O)ccc2o1 |  |  |
| > 100 | > 100 |  |  | CC(=O)Oc1cc(O)c2c(=O)c(-c3ccc4c(c3)OCO4)coc2c1 |  |  |
| > 100 | > 100 |  |  | CC(=O)Nc1coc2cc(OC(C)=O)ccc2c1=O |  |  |
| > 100 | > 100 |  |  | CC(=O)Oc1ccc2c(=O)c(-c3ccc4c(c3)OCO4)coc2c1C |  |  |
| > 100 | > 100 |  |  | CO[C@@H]1[C@@H](O)[C@@H](O)[C@H](Oc2ccc3c(=O)c(NC(C)=O)coc3c2C)OC1(C)C |  |  |
| > 100 | > 100 |  |  | CC(=O)Nc1coc2cc(O)ccc2c1=O |  |  |
| 4.8 | 17 |  |  | COc1cccc(-c2cc(C(=O)Nc3coc4c(C)c(OC(C)=O)ccc4c3=O)ccc2OC)c1 |  |  |
| > 100 | > 100 |  |  | CC(=O)Oc1ccc2c(=O)c(-c3ccc4c(c3)OCO4)coc2c1 |  |  |
| 5.1 | 3.3 |  |  | COc1cccc(-c2cc(C(=O)Nc3coc4cc(OC(C)=O)cc(O)c4c3=O)ccc2OC)c1 |  |  |
| > 100 | > 100 |  |  | CO[C@@H]1[C@@H](O)[C@@H](O)[C@H](Oc2cc(O)c3c(=O)c(NC(C)=O)coc3c2)OC1(C)C |  |  |
| 9.5 | 18.4 |  |  | COc1cccc(-c2cc(C(=O)Nc3coc4cc(OC(C)=O)ccc4c3=O)ccc2OC)c1 |  |  |
